According to ChEMBL document CHEMBL4402547, “Synthesis and Pharmacological Characterization of Conformationally Restricted Retigabine Analogues as Novel Neuronal Kv7 Channel Activators” (J Med Chem, 2020):
Activity calls are given as the source filed them. No cut-off for these calls is given here.

Columns and labels:
[1] = biological target: Voltage-gated potassium channel, KQT; KCNQ2(Kv7.2)/KCNQ3(Kv7.3) (Homo sapiens) (UniProt O43526+O43525); assay: Activation of human Kv7.2/Kv7.3 expressed in CHO cells assessed as delta V at 10 uM by whole cell patch clamp electrophysiology assay; type: cell-based
[2] = test system: Potassium voltage-gated channel subfamily KQT member 2 (Homo sapiens), O43526 [F168L]; assay: Activation of ICA-insensitive human Kv7.2 F168L mutant expressed in CHO cells assessed as increase in channel current amplitude at 10 uM measured at holding potential of -40 mV by whole cell patch clamp electrophysiology assay; type: cell-based
Potassium voltage-gated channel subfamily KQT member 2 (Homo sapiens), O43526 [F168L], sequence (O43526 whole entry F168L, the tested form may be a part): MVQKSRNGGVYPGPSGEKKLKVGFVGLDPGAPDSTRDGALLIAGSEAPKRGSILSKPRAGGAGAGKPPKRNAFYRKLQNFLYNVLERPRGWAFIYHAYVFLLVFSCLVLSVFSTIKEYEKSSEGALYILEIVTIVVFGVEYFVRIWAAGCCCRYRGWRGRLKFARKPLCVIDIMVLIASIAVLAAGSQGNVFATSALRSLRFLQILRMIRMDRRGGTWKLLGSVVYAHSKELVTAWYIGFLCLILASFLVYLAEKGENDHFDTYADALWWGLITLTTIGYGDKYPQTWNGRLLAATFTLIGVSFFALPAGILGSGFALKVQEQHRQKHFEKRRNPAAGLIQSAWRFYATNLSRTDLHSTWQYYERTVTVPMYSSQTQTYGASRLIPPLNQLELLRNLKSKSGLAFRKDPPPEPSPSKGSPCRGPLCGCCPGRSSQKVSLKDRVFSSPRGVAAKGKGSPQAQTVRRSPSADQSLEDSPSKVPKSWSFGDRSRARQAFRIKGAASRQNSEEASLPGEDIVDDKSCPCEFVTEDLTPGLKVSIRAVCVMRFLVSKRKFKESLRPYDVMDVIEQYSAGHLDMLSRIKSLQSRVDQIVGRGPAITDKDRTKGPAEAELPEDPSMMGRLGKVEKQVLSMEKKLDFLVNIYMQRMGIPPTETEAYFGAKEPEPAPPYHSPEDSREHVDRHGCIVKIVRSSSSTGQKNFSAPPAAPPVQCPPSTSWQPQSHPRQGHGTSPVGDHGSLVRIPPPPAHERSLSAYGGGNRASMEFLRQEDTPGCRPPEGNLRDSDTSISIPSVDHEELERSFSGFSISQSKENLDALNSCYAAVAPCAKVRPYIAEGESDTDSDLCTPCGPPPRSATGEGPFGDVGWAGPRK
Method in brief: (§1)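 CHO cells transiently co-transfected (Lipofectamine 2000, 4 μg total cDNA, EGFP marker) with human channel cDNA in pcDNA3.1, recorded 24 h later. Whole-cell patch clamp at 20–22°C, 3–5 MΩ pipettes, perfused extracellular solution pH 7.4. Held at −80 mV; 3-s ramps −80 to +20 mV ± 10 μM drug. Current at −40 mV with vs without drug expressed as ratio; ≥3 cells from ≥2 transfections, mean ± SEM.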

[3] = biological target: T1, Potassium voltage-gated channel subfamily KQT member 3 (Homo sapiens) (UniProt O43525); assay: Activation of human Kv7.3 expressed in CHO cells assessed as delta V at 30 uM by whole cell patch clamp electrophysiology assay; type: cell-based
T1 sequence (whole entry): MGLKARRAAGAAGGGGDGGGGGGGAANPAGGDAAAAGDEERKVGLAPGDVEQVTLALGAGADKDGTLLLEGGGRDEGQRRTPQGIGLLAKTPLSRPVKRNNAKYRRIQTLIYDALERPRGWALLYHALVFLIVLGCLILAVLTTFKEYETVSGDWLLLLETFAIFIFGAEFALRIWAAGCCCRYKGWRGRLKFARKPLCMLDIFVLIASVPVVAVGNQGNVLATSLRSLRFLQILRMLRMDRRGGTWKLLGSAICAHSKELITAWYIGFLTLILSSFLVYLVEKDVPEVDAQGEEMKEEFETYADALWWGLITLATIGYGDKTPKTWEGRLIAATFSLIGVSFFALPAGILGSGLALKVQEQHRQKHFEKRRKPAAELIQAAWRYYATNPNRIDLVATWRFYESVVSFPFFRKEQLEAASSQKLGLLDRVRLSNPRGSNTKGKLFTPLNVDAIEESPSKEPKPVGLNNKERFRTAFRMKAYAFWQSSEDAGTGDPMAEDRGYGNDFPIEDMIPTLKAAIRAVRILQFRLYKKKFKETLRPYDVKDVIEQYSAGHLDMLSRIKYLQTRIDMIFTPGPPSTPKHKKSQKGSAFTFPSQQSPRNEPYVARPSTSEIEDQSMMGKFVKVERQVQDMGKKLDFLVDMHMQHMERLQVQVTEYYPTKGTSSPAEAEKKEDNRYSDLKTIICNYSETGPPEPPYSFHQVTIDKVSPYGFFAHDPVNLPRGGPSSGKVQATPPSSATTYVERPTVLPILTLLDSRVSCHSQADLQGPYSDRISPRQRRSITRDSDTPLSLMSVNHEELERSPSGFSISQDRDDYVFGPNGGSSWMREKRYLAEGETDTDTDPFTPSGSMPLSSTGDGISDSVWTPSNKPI

[4] = biological target: T2, Potassium voltage-gated channel subfamily KQT member 2 (Homo sapiens, UniProt O43526); assay: Activation of human Kv7.2 expressed in CHO cells assessed as increase in current amplitude at 10 uM measured at holding potential of -40 mV by whole cell patch clamp electrophysiology assay relative to control; type: cell-based; method in brief: as §1
T2 sequence (O43526 whole entry): as the sequence (O43526 whole entry F168L, the tested form may be a part) above, with L168F counted along it

[5] = test system: Potassium voltage-gated channel subfamily KQT member 2 (Homo sapiens), O43526 [W236L]; assay: Activation of human Kv7.2 W236L mutant expressed in CHO cells assessed as channel current amplitude at 10 uM measured at holding potential of -40 mV by whole cell patch clamp electrophysiology assay; type: cell-based; method in brief: as §1
Potassium voltage-gated channel subfamily KQT member 2 (Homo sapiens), O43526 [W236L], sequence (O43526 whole entry W236L): as the sequence (O43526 whole entry F168L, the tested form may be a part) above, with L168F, W236L counted along it

[6] = biological target: T2, Potassium voltage-gated channel subfamily KQT member 2; assay: Activation of human Kv7.2 expressed in CHO cells assessed as increase in current amplitude at 10 uM measured at holding potential of 0 mV by whole cell patch clamp electrophysiology assay relative to control; type: cell-based
Method in brief: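 Transiently transfected CHO cells expressing human Kv7.2, whole-cell patch clamp at 20–22°C in HEPES-buffered saline pH 7.4. Cells held at −80 mV and ramped −80 to +20 mV over 3 s, before and during 10 μM drug. Ramp current at 0 mV taken as drug/control ratio; mean ± SEM of ≥3 cells, ≥2 transfections.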

[7] = biological target: T3, Potassium voltage-gated channel subfamily KQT member 1 (Homo sapiens, UniProt P51787); assay: Activation of human Kv7.1 expressed in CHO cells assessed as channel current amplitude at 10 uM measured at holding potential of +20 mV and -40 mV by whole cell patch clamp electrophysiology assay; type: cell-based
T3 sequence (P51787 whole entry): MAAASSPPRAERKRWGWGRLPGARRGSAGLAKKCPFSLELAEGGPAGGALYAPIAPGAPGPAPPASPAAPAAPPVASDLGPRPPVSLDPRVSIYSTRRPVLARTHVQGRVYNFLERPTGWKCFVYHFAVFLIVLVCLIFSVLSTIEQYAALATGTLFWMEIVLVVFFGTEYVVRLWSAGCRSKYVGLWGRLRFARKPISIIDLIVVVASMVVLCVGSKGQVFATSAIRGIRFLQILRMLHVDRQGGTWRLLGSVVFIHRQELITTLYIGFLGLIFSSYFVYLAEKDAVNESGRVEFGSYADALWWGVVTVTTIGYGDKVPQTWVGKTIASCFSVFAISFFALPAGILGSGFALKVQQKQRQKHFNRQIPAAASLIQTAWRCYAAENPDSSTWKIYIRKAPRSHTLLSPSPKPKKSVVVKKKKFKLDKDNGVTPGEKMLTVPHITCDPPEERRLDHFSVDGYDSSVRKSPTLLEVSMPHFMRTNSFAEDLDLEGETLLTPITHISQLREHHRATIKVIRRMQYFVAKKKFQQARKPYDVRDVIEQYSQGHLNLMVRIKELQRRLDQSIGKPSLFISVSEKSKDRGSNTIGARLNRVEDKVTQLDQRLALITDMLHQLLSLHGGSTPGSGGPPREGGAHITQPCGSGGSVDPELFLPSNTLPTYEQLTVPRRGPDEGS

[8] = Photostability of compound in pH 7.4 buffer assessed as compound degradation at 100 ug/ml incubated for 4 hrs under natural solar light-irradiation by HPLC analysis relative to control
Method in brief: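 DMSO solutions diluted in pH 7.4 buffer, held in 1 cm quartz cells and exposed to natural daylight. Light-shielded controls kept at 37°C in foil. Aliquots drawn at set intervals and parent compound loss measured by UHPLC: C18 column, 0.1% TFA water/acetonitrile gradient, 45°C, detection at 254 nm.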

For CCCCCCC(=O)Nc1ccc2c(ccn2Cc2ccc(C(F)(F)F)cc2)c1, which Activity [1] is on record?
The Activity was -25.4 mV.

And the Activity [2]?
Its Activity is “Active”.

What about the Activity [3] of the same compound?
The Activity was -26.2 mV.

What about the Activity [4] of the same compound?
The Activity was “Active”.

And the Activity [5]?
Its Activity is “inactive”.

And the Activity [6]?
The Activity was “Active”.

What about the Activity [7] of the same compound?
Its Activity is “Not Active”.

And the Drug degradation [8]?
The Drug degradation was 5.82%.

Which results are given for CCOC(=O)Nc1ccc(NCc2ccc(F)cc2)cc1N [EZOGABINE]?
Activity [1]: -26.8 mV; Activity [2]: Active; Activity [3]: -39.9 mV; Ratio [4]: 6; Activity [5]: inactive; Ratio [6]: 2; Activity [7]: Not Active; Drug degradation [8]: 25.2%

Which Activity [1] does the source give for CC(C)(C)CC(=O)Nc1ccc2c(ccn2Cc2ccc(C(F)(F)F)cc2)c1 here?
The Activity was -20 mV.

What about the Activity [2] of the same compound?
Its Activity is “Active”.

And the Activity [3]?
Its Activity is -21.4 mV.

What about the Activity [4] of the same compound?
The Activity was “Active”.

And the Activity [5]?
Its Activity is “inactive”.

And the Activity [6]?
The Activity was “Active”.

And the Drug degradation [8]?
The Drug degradation was 6.62%.
